Experimental data taken from ChEMBL document CHEMBL4007401, “Lynamicin D an antimicrobial natural product affects splicing by inducing the expression of SR protein kinase 1” (2017).
The source made the active and inactive calls. No cut-off for these calls is given here.

Columns and labels:
A549 [1] = assay: Modulation of constitutive splicing of rat insulin exons 1 to 3 pre-mRNA expressed in human A549 cells assessed as retention of introns up to 20 uM after 24 hrs by ethidium bromide staining based agarose gel electrophoresis method; format: cell-based
HeLa [2] = assay: Modulation of alternative splicing of SRp20 exons […] pre-mRNA (unknown origin) expressed in human HeLa cells assessed as inclusion of exon-4 up to 20 uM after 24 hrs by ethidium bromide staining based agarose gel electrophoresis method; format: cell-based
How it was run: (§1)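 HeLa (2 x 10exp4) transfected with 0.5 µg pSMN2 (exons 6-8) or pSRp20 (exons 3-5), or 1 µg pSVIRB (rat insulin exons 1-3). After 4 h, medium replaced with lynamicin D (0-20 µM; results cite 10, 20, 30 µM) or DMSO. RNA at 24 h, 1 µg RT, 30 PCR cycles, annealing 60 °C (SRp20 55 °C). Agarose gels; upper/lower band ratio. Means ±SE, n=3.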

HeLa [3] = assay: Modulation of SRPK1 pre-mRNA splicing in human HeLa cells assessed as increase in SRPK1 pre-mRNA level at 10 to 30 uM after 24 hrs by RT-PCR method relative to control; format: cell-based
How it was run: (§2)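 Total RNA from cells treated 24 h or control taken with TRIZOL. 1 µg reverse transcribed with random hexamers. SRPK1 amplified 27 cycles (95 °C 40 s, 66 °C 40 s, 72 °C 60 s); actin reference annealed at 60 °C. Products on 1% agarose, ethidium bromide. SRPK1/actin ratio by densitometry.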

A549 [4] = assay: Modulation of SRPK1 pre-mRNA splicing in human A549 cells assessed as increase in SRPK1 pre-mRNA level at 10 to 30 uM after 24 hrs by RT-PCR method relative to control; format: cell-based; how it was run: as §2
Rattus norvegicus = species on record: Rattus norvegicus; assay: Modulation of constitutive splicing of rat insulin exons 1 to 3 pre-mRNA expressed in human T98G cells assessed as retention of introns up to 20 uM after 24 hrs by ethidium bromide staining based agarose gel electrophoresis method; format: cell-based
HeLa [5] = assay: Modulation of SRPK1 pre-mRNA splicing in human HeLa cells assessed as effect on intracellular localization of SRPK1 at 30 uM after 24 hrs by DAPI staining based immunofluorescence microscopic method; format: cell-based
HeLa [6] = assay: Modulation of SRPK1 pre-mRNA splicing in human HeLa cells assessed as increase in SRPK1 protein level at 10 to 30 uM after 24 hrs by Western blot method relative to control; format: cell-based
How it was run: (§3)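 Lysis in 1% Triton X-100, 20 mM Hepes-KOH pH 7.5, 150 mM NaCl, 1 mM PMSF, 30 min on ice, needle-sheared, spun 13,000 g 15 min. Equal protein on 10% SDS-PAGE. Endogenous SRPK1 probed with mouse monoclonal anti-SRPK1, GAPDH as loading control, AP secondary with BCIP/NBT; SRPK1/GAPDH by densitometry.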

HeLa [7] = assay: Cytotoxicity against human HeLa cells assessed as cell viability at 30 uM after 48 hrs by MTT assay relative to control; format: functional; details: read-out: Activity
How it was run: (§4)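 Cells seeded at 10^4 per well, exposed 24 h later to lynamicin D (0-20 µM in methods; 30 µM stated in results) for 48 h. Then 4 h with 0.5 mg/ml MTT, crystals dissolved in 10% SDS in 0.01 N HCl, A570 read. Blanked against DMSO; medium-only cells = 100% viability. Means ±SE, three independent experiments.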

A549 [8] = assay: Modulation of SRPK1 pre-mRNA splicing in human A549 cells assessed as increase in SRPK1 protein level at 10 to 30 uM after 24 hrs by Western blot method relative to control; format: cell-based; how it was run: as §3
HeLa [9] = assay: Modulation of constitutive splicing of rat insulin exons 1 to 3 pre-mRNA expressed in human HeLa cells assessed as retention of introns up to 20 uM after 24 hrs by ethidium bromide staining based agarose gel electrophoresis method
[10] = Modulation of alternative splicing of SRp20 exons […] pre-mRNA (unknown origin) expressed in human T98G cells assessed as inclusion of exon-4 up to 20 uM after 24 hrs by ethidium bromide staining based agarose gel electrophoresis method; format: cell-based
HeLa [11] = assay: Modulation of alternative splicing of SMN2 exons 6 to 8 pre-mRNA (unknown origin) expressed in human HeLa cells assessed as inclusion of exon-7 up to 20 uM after 24 hrs by ethidium bromide staining based agarose gel electrophoresis method; format: cell-based; how it was run: as §1
HeLa [12] = assay: Modulation of constitutive splicing of rat insulin exons 1 to 3 pre-mRNA expressed in human HeLa cells assessed as retention of introns up to 20 uM after 24 hrs by ethidium bromide staining based agarose gel electrophoresis method; format: cell-based; how it was run: as §1
Homo sapiens [13] = species on record: Homo sapiens; assay: Modulation of SRPK1 pre-mRNA splicing in human T98G cells assessed as increase in SRPK1 pre-mRNA level at 10 to 30 uM after 24 hrs by RT-PCR method relative to control; format: cell-based; how it was run: as §2
[14] = biological target: SRSF protein kinase 1 (Homo sapiens) (UniProt Q96SB4); assay: Inhibition of GST-tagged SRPK1 (unknown origin) at 5 to 30 uM using GST-LBRNt (62 to 92 residues) as substrate by SDS-PAGE based autoradiography
How it was run: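 Radioactive kinase reaction, 25 µL: 12 mM Hepes pH 7.5, 10 mM MgCl2, 25 µM ATP, 0.5 µg recombinant GST-SRPK1, 1 µg GST-LBRNt(62-92) (LBR N-terminal RS-containing fragment) as substrate. Lynamicin D 0-30 µM or SRPIN340 5 µM. Products run on 12% SDS-PAGE, Coomassie-stained and autoradiographed; incorporation measured by excising bands and scintillation counting.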

HeLa (Homo sapiens) = assay: Modulation of alternative splicing of SRp20 exons […] pre-mRNA (unknown origin) expressed in human HeLa cells assessed as inclusion of exon-4 up to 20 uM after 24 hrs by ethidium bromide staining based agarose gel electrophoresis method
A549 [15] = assay: Cytotoxicity against human A549 cells assessed as cell viability at 30 uM after 48 hrs by MTT assay relative to control; format: functional; details: A549, 48 h, read-out: Activity; how it was run: as §4
T98G = assay: Cytotoxicity against human T98G cells assessed as cell viability at 30 uM after 48 hrs by MTT assay relative to control; format: functional; details: read-out: Activity; how it was run: as §4
Homo sapiens [16] = species on record: Homo sapiens; assay: Modulation of SRPK1 pre-mRNA splicing in human T98G cells assessed as increase in SRPK1 protein level at 10 to 30 uM after 24 hrs by Western blot method relative to control; format: cell-based; how it was run: as §3

Sequence of SRSF protein kinase 1 (Homo sapiens) (Q96SB4 whole entry, the tested form may be a part): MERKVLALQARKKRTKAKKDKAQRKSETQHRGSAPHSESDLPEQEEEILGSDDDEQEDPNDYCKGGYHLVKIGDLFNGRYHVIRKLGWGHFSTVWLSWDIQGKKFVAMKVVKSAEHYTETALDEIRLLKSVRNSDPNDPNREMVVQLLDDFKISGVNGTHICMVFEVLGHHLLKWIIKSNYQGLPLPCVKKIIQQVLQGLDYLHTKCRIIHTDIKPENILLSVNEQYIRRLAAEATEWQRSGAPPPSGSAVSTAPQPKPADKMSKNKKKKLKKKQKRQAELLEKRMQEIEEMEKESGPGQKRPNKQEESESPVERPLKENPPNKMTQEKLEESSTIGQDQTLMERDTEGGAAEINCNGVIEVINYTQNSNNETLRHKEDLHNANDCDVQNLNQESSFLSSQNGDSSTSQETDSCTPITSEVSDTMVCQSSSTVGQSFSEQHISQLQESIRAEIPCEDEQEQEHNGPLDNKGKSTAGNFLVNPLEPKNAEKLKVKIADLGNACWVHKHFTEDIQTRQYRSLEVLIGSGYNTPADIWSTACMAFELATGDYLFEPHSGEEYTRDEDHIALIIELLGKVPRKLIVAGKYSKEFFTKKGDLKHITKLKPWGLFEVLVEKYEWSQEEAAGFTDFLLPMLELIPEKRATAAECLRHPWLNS

- inhibition [14]: inactive
Structure (SMILES): COC(=O)c1[nH]c(C(=O)OC)c(-c2c[nH]c3ccc(Cl)cc23)c1-c1c[nH]c2ccc(Cl)cc12 [LYNAMICIN D]
- Activity (A549 [1]): Active
- Activity (HeLa [2]): Active
- fold change (FC) (HeLa [3]): 3
- Activity (A549 [4]): Active
- Activity (Rattus norvegicus): Active
- Activity (HeLa [5]): inactive
- fold change (FC) (HeLa [6]): 1.9
- viability at 30 µM (HeLa [7]): 82%
- Activity (A549 [8]): Active
- Activity (HeLa [9]): Active
- Activity [10]: Active
- Activity (HeLa [11]): Active
- Activity (HeLa [12]): Active
- Activity (Homo sapiens [13]): Active
- Activity (HeLa (Homo sapiens)): Active
- viability at 30 µM (A549 [15]): 88%
- viability at 30 µM (T98G): 91%
- Activity (Homo sapiens [16]): Active
